Laboratory results published in ChEMBL document CHEMBL1932929, “Lead optimization of 2-(piperidin-3-yl)-1H-benzimidazoles: identification of 2-morpholin- and 2-thiomorpholin-2-yl-1H-benzimidazoles as selective and CNS penetrating H₁-antihistamines for insomnia” (Bioorg Med Chem Lett, 2012).

How the values were obtained:
[1] = Drug uptake in brain of Sprague-Dawley rat at 30 mg/kg, po measured after 4 hrs; format: ADME, organism-based; set-up: dose 30 mg/kg, route oral; details: read-out: Drug uptake
In short: (§1)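 Single oral dose to Sprague Dawley rats; plasma and brain levels measured at 4 h; brain/plasma ratio taken from these 4 h levels.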

[2] = Ratio drug uptake in brain to plasma of Sprague-Dawley rat at 30 mg/kg, po measured after 4 hrs; format: ADME, organism-based; set-up: dose 30 mg/kg, route oral; details: read-out: BPR; in short: as §1
[3] = Drug uptake in plasma of Sprague-Dawley rat at 30 mg/kg, po measured after 4 hrs; format: ADME, organism-based; set-up: dose 30 mg/kg, route oral; details: read-out: Drug uptake; in short: as §1
[4] = Lipophilicity, log P of the compound; format: physicochemical; details: octanol/water
In short: (§2)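 Calculated values, not experimentally measured.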

[5] = Dissociation constant, pKa of the compound; format: physicochemical; in short: as §2
[6] = Drug uptake in brain of Sprague-Dawley rat at 10 mg/kg, po measured after 4 hrs; format: ADME, organism-based; set-up: dose 10 mg/kg, route oral; details: read-out: Drug uptake

Row | logP [4] | pKa [5] | SMILES | other results
1 | – | – | COc1ccc(Cn2c([C@H]3CNCCS3)nc3ccccc32)cc1 | concentration at 4 h [1]: 380 ng/g; Kp at 4 h [2]: 1.4; concentration at 4 h [3]: 260 ng/mL
2 | 3.3 | 7.5 | Cc1ccc(Cn2c([C@@H]3CNCCS3)nc3ccccc32)cc1C | –
3 | – | – | CN(CC1CCOCC1)C1CCN(c2nc3ccccc3n2Cc2ccc(F)cc2)CC1 | concentration at 4 h [6]: 94 ng/g
4 | 3.4 | 7.4 | Cc1ccc(Cn2c(C3CNCCO3)nc3ccccc32)cc1C (single isomer, unassigned; (+)) | –
